From publication PMC6146385 (Acta Pharmaceutica Sinica. B, 2018)

What was measured:
[1] = target: T1, AB sulfation in HLC (SULT2A1) (Homo sapiens, UniProt Q06520); test: Chemical inhibition of AB sulfation in HLC; type: biochemical; details: for inhibition of AB sulfation / residual activity of AB sulfation: HLC, Fig. 2A
T1 sequence (Q06520 1-285): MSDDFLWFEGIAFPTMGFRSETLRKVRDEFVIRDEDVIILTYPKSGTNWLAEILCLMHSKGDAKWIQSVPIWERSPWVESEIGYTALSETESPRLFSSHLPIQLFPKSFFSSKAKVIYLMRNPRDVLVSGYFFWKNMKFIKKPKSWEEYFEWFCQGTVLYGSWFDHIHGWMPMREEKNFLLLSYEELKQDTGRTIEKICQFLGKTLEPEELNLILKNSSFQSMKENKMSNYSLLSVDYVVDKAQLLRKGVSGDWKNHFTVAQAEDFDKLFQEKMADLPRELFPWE

[2] = target: T2, SULT2A1 (Homo sapiens, UniProt Q06520); test: Sulfation of AB, DHEA and bufadienolides by recombinant human SULT2A1; type: in vitro ADME
T2 sequence (Q06520 1-285): T1 sequence (Q06520 1-285)

[3] = test system: pooled human liver cytosols (HLC); test: Sulfation kinetics and rate in pooled human liver cytosols; type: in vitro ADME
Method in brief: (§1)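 Substrate-concentration series with pooled mixed-gender human liver cytosol or recombinant human SULTs. Buffer is 50 mmol/L potassium phosphate, pH 7.4, with DTT 8 mmol/L, MgCl2 5 mmol/L and PAPS 4 mmol/L, at 37 °C and within linear formation conditions. Sulfate is quantified by LC–MS/MS. Eadie–Hofstee plots choose the Michaelis–Menten or substrate-inhibition fit. Km, Vmax (and Ksi) come from nonlinear regression. Duplicates in three independent experiments.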

[4] = as above; type: in vitro ADME; details: human, pooled human liver cytosols (HLC), pH 7.4
Method in brief: as §1

[5] = test system: SULT2A1 (sulfation); test: as above; type: in vitro ADME; details: human, pooled human liver cytosols (HLC), pH 7.4, Km, sulfation by HLC
Method in brief: as §1

[6] = target: T3, SULT1E1 (Homo sapiens, UniProt P49888); test: DHEA sulfation kinetics by recombinant SULT1E1; type: in vitro ADME
T3 sequence (P49888 1-294): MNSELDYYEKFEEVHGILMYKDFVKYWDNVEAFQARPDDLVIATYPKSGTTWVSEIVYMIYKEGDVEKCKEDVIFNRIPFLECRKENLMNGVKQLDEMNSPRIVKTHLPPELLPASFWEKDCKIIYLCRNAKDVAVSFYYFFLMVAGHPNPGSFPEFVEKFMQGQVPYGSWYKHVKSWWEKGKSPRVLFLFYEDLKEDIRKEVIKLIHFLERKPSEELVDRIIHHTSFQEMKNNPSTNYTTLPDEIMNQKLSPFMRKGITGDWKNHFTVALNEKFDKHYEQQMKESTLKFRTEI

[7] = target: T4, AB sulfation in cytosol of human kidney, small intestine and brain (Homo sapiens, UniProt Q06520); test: Inhibition of AB sulfation in cytosol of human kidney, small intestine and brain; type: biochemical; details: Fig. S5
T4 sequence (Q06520 1-285): T1 sequence (Q06520 1-285)

[8] = target: T2, SULT2A1; test: Inhibition of AB sulfation in rhSULT2A1; type: biochemical
[9] = substrate: C[C@]12CC[C@H](O)CC1=CC[C@@H]1[C@@H]2CC[C@]2(C)C(=O)CC[C@@H]12; test: Sulfation of AB, DHEA and bufadienolides by recombinant human SULT2A1; type: in vitro ADME; details: other: sulfation by SULT2A1; pH 7.4; 37.0 °C
[10] = substrate: C[C@]12CC[C@H](O)CC1=CC[C@@H]1[C@@H]2CC[C@]2(C)C(=O)CC[C@@H]12; test: DHEA sulfation kinetics by recombinant SULT1E1; type: in vitro ADME, human; details: other: sulfation by SULT1E1; pH 7.4; 37.0 °C

For `Cc1cccc(Nc2ccccc2C(=O)O)c1C` [MFC, mefenamic acid], which “inhibition of AB sulfation” value [1] is on record?
The value was “less than 20%”.

For `O=[N+]([O-])c1cc(Cl)c(O)c(Cl)c1` [DCNP, 2,6-dichloro-p-nitrophenol], which “inhibition of AB sulfation” value [1] is on record?
Its value is “less than 20%”.

For `C[C@]12CC[C@H](O)C[C@H]1CC[C@@H]1[C@@H]2CC[C@]2(C)[C@@H](c3ccc(=O)oc3)C[C@H]3O[C@]132` [RB, resibufogenin], which “sulfation rates by SULT2A1 compared with other bufadienolides” value ([2]; 1, 10 and 100 µmol/L, 0.1 mg/mL protein, 60 min, Fig. S1B) is on record?
Its value is “higher than those of other bufadienolides”.

What about the “trend of sulfation rate with increasing substrate concentration” value ([2]; up to 100 µmol/L, SULT2A1) of the same molecule?
Its value is “decreasing trend”.

With `C[C@]12CC[C@@H]3c4ccc(O)cc4CC[C@H]3[C@@H]1CCC2=O` [estrone] as the molecule, how does the “inhibition of AB sulfation” value [1] read?
Its value is “less than 20%”.

Which results are given for `C[C@]12CC[C@H](O)CC1=CC[C@@H]1[C@@H]2CC[C@]2(C)C(=O)CC[C@@H]12` [DHEA, dehydroepiandrosterone]?
microsomal CLint ([2]; human, recombinant human SULT2A1 (rhSULT2A1), pH 7.4): 2940 µL/min/mg; kinetic model of sulfation ([2]; rhSULT2A1, Eadie–Hofstee plot): substrate inhibition kinetic model; Ksi ([2]; sulfation by SULT2A1): 2.2 ± 0.9 µmol/L; IC50 [1]: 1880 nM; residual activity of AB sulfation [1]: less than 10%; kinetic model of sulfation ([3]; HLC, Eadie–Hofstee plot): substrate inhibition kinetic model; Ksi ([3]; sulfation by HLC): 17.2 ± 2.9 µmol/L; Vm ([3]; sulfation by HLC): 0.052 ± 0.004 nmol/min/mg; microsomal CLint [4]: 48.2 µL/min/mg; Km [5]: 1.08 ± 0.17 µM; CLint of SULT1E1-mediated sulfation, fold higher than for SULT2A1 ([6]; SULT1E1 vs SULT2A1): 1.5 fold; Km of SULT1E1-mediated sulfation, fold lower than for SULT2A1 ([6]; SULT1E1 vs SULT2A1): 7.2 fold; microsomal CLint ([6]; human, recombinant human SULT1E1 (rhSULT1E1), pH 7.4): 4260 µL/min/mg; kinetic model of sulfation ([6]; rhSULT1E1): substrate inhibition kinetic model; Ksi ([6]; sulfation by SULT1E1): 2.9 ± 1.2 µmol/L; inhibitory effect toward AB sulfation in different organs [7]: strong inhibitory effect; IC50 [8]: 1640 nM

For `CC(C)Cc1ccc(C(C)C(=O)O)cc1` (centres unmarked) [ibuprofen], which “inhibition of AB sulfation” value [1] is on record?
The value was “less than 20%”.

What does the source list for `CC1(C)[C@@H](O)CC[C@]2(C)[C@H]3C(=O)C=C4[C@@H]5C[C@@](C)(C(=O)O)CC[C@]5(C)CC[C@@]4(C)[C@]3(C)CC[C@@H]12` [GA, glycyrrhetinic acid]?
residual activity of AB sulfation [1]: less than 10%; inhibitory effect toward AB sulfation in different organs [7]: strong inhibitory effect

With `CS(=O)(=O)Nc1ccc([N+](=O)[O-])cc1Oc1ccccc1` [nimesulide] as the molecule, how does the “inhibition of AB sulfation” value [1] read?
The value was “less than 20%”.

B1: rhSULT2A1 (Homo sapiens) (protein)
chain: T1 sequence (Q06520 1-285)
What does the source list for B1?
Km [9]: 2.48 ± 1.15 µM; Vmax [9]: 0.0073 µmol/min/mg; Vmax/Km [9]: 2940 µL/min/mg

B2: rhSULT1E1 (Homo sapiens) (protein)
chain: T3 sequence (P49888 1-294)
For B2, which Km [10] is on record?
The Km was 0.34 ± 0.13 µM.

And the Vmax [10]?
Its Vmax is 0.00145 µmol/min/mg.

And the Vmax/Km [10]?
The Vmax/Km was 4260 µL/min/mg.
